Experimental data reported in ChEMBL document CHEMBL3272325, “Structure-activity relationships of dimeric Catharanthus alkaloids. 1. Deacetylvinblastine amide (vindesine) sulfate” (J Med Chem, 1978).
Activity calls are given as the source filed them. The calls are words filed in the database; no cut-off is given here.

Tests used:
B16 [1] = test: Antitumor activity against mouse B16 cells allografted in B6D2F1 mouse assessed as mean survival time at 0.60 mg/kg/day, ip administered on day 1, 5 and 9 (reference value: 20.0 days); format: functional; conditions: route intraperitoneal
Procedure, shortened: (§1)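 Male B6D2F1 mice implanted ip on day 0 with 0.25 mL of a 20% (w/v) B16 melanoma brei. Alkaloid sulfate salts given ip on days 1, 5, 9 or on days 5, 9, 13, groups of 10, against 30 untreated controls. Read-outs: median survival time with range of individual deaths, and percent increase in life span, with survivors counted on day 56.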

B16 [2] = test: Antitumor activity against mouse B16 cells allografted in B6D2F1 mouse assessed as mean survival time at 1 mg/kg/day, ip administered on day 1, 5 and 9 (reference value: 20.0 days); format: functional; conditions: route intraperitoneal; procedure, shortened: as §1
B16 [3] = test: Antitumor activity against mouse B16 cells allografted in B6D2F1 mouse assessed as mean survival time at 1.67 mg/kg/day, ip administered on day 1, 5 and 9 (reference value: 20.0 days); format: functional; conditions: route intraperitoneal; procedure, shortened: as §1
P388 [4] = test: Antitumor activity against mouse P388 cells allografted in mouse assessed as increase in life span at 0.33 mg/kg/day, ip administered from day 1 to day 9 relative to untreated control; format: functional; conditions: route intraperitoneal
Procedure, shortened: (§2)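 P388 ascites implanted ip in mice, 10 animals per group. Sulfate salts given ip either daily on days 1-9 or as a single dose on day 1. Median life span was calculated using all deaths and survivors. Percent increase in life span was taken over untreated controls. The highest nontoxic dose was noted.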

P388 [5] = test: Antitumor activity against mouse P388 cells allografted in mouse assessed as increase in life span at 0.22 mg/kg/day, ip administered from day 1 to day 9 relative to untreated control; format: functional; conditions: route intraperitoneal; procedure, shortened: as §2
P388 [6] = test: Antitumor activity against mouse P388 cells allografted in mouse assessed as increase in life span at 4 mg/kg/day, ip after 1 day; format: functional; conditions: 24 h, route intraperitoneal; procedure, shortened: as §2
P388 [7] = test: Antitumor activity against mouse P388 cells allografted in mouse assessed as increase in life span at 2.7 mg/kg/day, ip after 1 day; format: functional; conditions: 24 h, route intraperitoneal; procedure, shortened: as §2
P388 [8] = test: Antitumor activity against mouse P388 cells allografted in mouse assessed as increase in life span at 1.8 mg/kg/day, ip after 1 day; format: functional; conditions: 24 h, route intraperitoneal; procedure, shortened: as §2
P388 [9] = test: Antitumor activity against mouse P388 cells allografted in mouse assessed as increase in life span at 1.2 mg/kg/day, ip after 1 day; format: functional; conditions: 24 h, route intraperitoneal; procedure, shortened: as §2
[10] = Toxicity in ip dosed mouse allografted with mouse p388 cells administered from day 1 to day 9; format: organism-based; conditions: in vivo, read-out: MNTD; procedure, shortened: as §2
[11] = Toxicity in ip dosed mouse allografted with mouse p388 cells after 1 day; format: organism-based; conditions: in vivo, read-out: MNTD; procedure, shortened: as §2
B16 [12] = test: Antitumor activity against mouse B16 cells allografted in B6D2F1 mouse assessed as mean survival time at 0.36 mg/kg/day, ip administered on day 1, 5 and 9 (reference value: 20.0 days); format: functional; conditions: route intraperitoneal; procedure, shortened: as §1
B16 [13] = test: Antitumor activity against mouse B16 cells allografted in B6D2F1 mouse assessed as mean survival time at 0.216 mg/kg/day, ip administered on day 1, 5 and 9 (reference value: 20.0 days); format: functional; conditions: route intraperitoneal; procedure, shortened: as §1
B16 [14] = test: Antitumor activity against mouse B16 cells allografted in B6D2F1 mouse assessed as increase in life span at 1.67 mg/kg/day, ip administered on day 1, 5 and 9 measured for 56 days relative to untreated control; format: functional; conditions: route intraperitoneal; procedure, shortened: as §1
B16 [15] = test: Antitumor activity against mouse B16 cells allografted in B6D2F1 mouse assessed as increase in life span at 1 mg/kg/day, ip administered on day 1, 5 and 9 measured for 56 days relative to untreated control; format: functional; conditions: route intraperitoneal; procedure, shortened: as §1
B16 [16] = test: Antitumor activity against mouse B16 cells allografted in B6D2F1 mouse assessed as increase in life span at 0.60 mg/kg/day, ip administered on day 1, 5 and 9 measured for 56 days relative to untreated control; format: functional; conditions: route intraperitoneal; procedure, shortened: as §1
B16 [17] = test: Antitumor activity against mouse B16 cells allografted in B6D2F1 mouse assessed as increase in life span at 0.36 mg/kg/day, ip administered on day 1, 5 and 9 measured for 56 days relative to untreated control; format: functional; conditions: route intraperitoneal; procedure, shortened: as §1
B16 [18] = test: Antitumor activity against mouse B16 cells allografted in B6D2F1 mouse assessed as increase in life span at 0.216 mg/kg/day, ip administered on day 1, 5 and 9 measured for 56 days relative to untreated control; format: functional; conditions: route intraperitoneal; procedure, shortened: as §1
B16 [19] = test: Antitumor activity against mouse B16 cells allografted in B6D2F1 mouse assessed as mean survival time at 1.67 mg/kg/day, ip administered on day 5, 9 and 13 (reference value: 20.0 days); format: functional; conditions: route intraperitoneal; procedure, shortened: as §1
B16 [20] = test: Antitumor activity against mouse B16 cells allografted in B6D2F1 mouse assessed as mean survival time at 1 mg/kg/day, ip administered on day 5, 9 and 13 (reference value: 20.0 days); format: functional; conditions: route intraperitoneal; procedure, shortened: as §1
B16 [21] = test: Antitumor activity against mouse B16 cells allografted in B6D2F1 mouse assessed as mean survival time at 0.60 mg/kg/day, ip administered on day 5, 9 and 13 (reference value: 20.0 days); format: functional; conditions: route intraperitoneal; procedure, shortened: as §1
B16 [22] = test: Antitumor activity against mouse B16 cells allografted in B6D2F1 mouse assessed as mean survival time at 0.36 mg/kg/day, ip administered on day 5, 9 and 13 (reference value: 20.0 days); format: functional; conditions: route intraperitoneal; procedure, shortened: as §1
B16 [23] = test: Antitumor activity against mouse B16 cells allografted in B6D2F1 mouse assessed as mean survival time at 0.216 mg/kg/day, ip administered on day 5, 9 and 13 (reference value: 20.0 days); format: functional; conditions: route intraperitoneal; procedure, shortened: as §1
B16 [24] = test: Antitumor activity against mouse B16 cells allografted in B6D2F1 mouse assessed as increase in life span at 1.67 mg/kg/day, ip administered on day 5, 9 and 13 measured for 56 days relative to untreated control; format: functional; conditions: route intraperitoneal; procedure, shortened: as §1
[25] = Antitumor activity against mouse Ridgeway osteogenic sarcoma cells allografted in mouse at 0.1 to 0.2 mg/kg/day, ip; format: functional; conditions: route intraperitoneal
Procedure, shortened: (§3)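 Sulfate salts given ip on days 1-9 against ROS and GLS in mice; tumor growth scored as percent inhibition versus controls (+++ = 75-100%, ++ = 50-75%, ± = under 25%).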

[26] = Antitumor activity against mouse Gardner lymphosarcoma cell allografted in mouse at 0.1 to 0.2 mg/kg/day, ip; format: functional; conditions: route intraperitoneal; procedure, shortened: as §3
[27] = Acute toxicity in ip dosed mouse; format: organism-based; conditions: in vivo
P388 [28] = test: Antitumor activity against mouse P388 cells allografted in mouse assessed as survival at 1.8 mg/kg/day after 1 day; format: functional, organism-based
Procedure, shortened: (§4)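 P388 ascites implanted ip in mice; sulfate salts dosed either daily or as a single dose on day 1, 10 animals per group. Survivors per total were recorded, median life span was calculated using all deaths and survivors, and percent increase of life span was reported.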

[29] = Antitumor activity against mouse P1534(J) cells allografted in mouse assessed as tumor growth inhibition at 0.25 mg/kg/day, ip administered from day 1 to day 9 relative to unreated control; format: functional; conditions: P1534J, route intraperitoneal, read-out: TGI
Procedure, shortened: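 P1534(J) leukemia implanted subcutaneously in mice; sulfate salts given ip on days 1-9. Read-out is percent inhibition of tumor growth versus untreated controls.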

[30] = Toxicity in ip dosed mouse allografted with mouse P1534(J) cells administered from day 1 to day 9; format: organism-based; conditions: in vivo, read-out: MNTD
Procedure, shortened: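 P1534(J) leukemia implanted subcutaneously in mice. Sulfate salts given ip daily on days 1-9. Read-out was percent inhibition of tumor growth relative to untreated controls. The highest nontoxic dose was recorded.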

P388 [31] = test: Antitumor activity against mouse P388 cells allografted in mouse assessed as survival at 1.2 mg/kg/day after 1 day; format: functional, organism-based; procedure, shortened: as §4
B16 [32] = test: Antitumor activity against mouse B16 cells allografted in B6D2F1 mouse assessed as increase in life span at 1 mg/kg/day, ip administered on day 5, 9 and 13 measured for 56 days relative to untreated control; format: functional; conditions: route intraperitoneal; procedure, shortened: as §1
B16 [33] = test: Antitumor activity against mouse B16 cells allografted in B6D2F1 mouse assessed as increase in life span at 0.60 mg/kg/day, ip administered on day 5, 9 and 13 measured for 56 days relative to untreated control; format: functional; conditions: route intraperitoneal; procedure, shortened: as §1
B16 [34] = test: Antitumor activity against mouse B16 cells allografted in B6D2F1 mouse assessed as increase in life span at 0.36 mg/kg/day, ip administered on day 5, 9 and 13 measured for 56 days relative to untreated control; format: functional; conditions: route intraperitoneal; procedure, shortened: as §1
B16 [35] = test: Antitumor activity against mouse B16 cells allografted in B6D2F1 mouse assessed as increase in life span at 0.216 mg/kg/day, ip administered on day 5, 9 and 13 measured for 56 days relative to untreated control; format: functional; conditions: route intraperitoneal; procedure, shortened: as §1
[36] = Acute toxicity in rat; format: organism-based; conditions: in vivo
Gallus gallus = test: Neurotoxicity in iv dosed chicken assessed as neuromuscular disturbance by measuring loss of balance; format: organism-based; conditions: in vivo
Rhesus monkey [37] = test: Neurotoxicity in iv dosed monkey assessed as peripheral neuropathy; format: toxicity, organism-based, Macaca mulatta; conditions: in vivo
P388 [38] = test: Antitumor activity against mouse P388 cells allografted in mouse assessed as survival at 0.22 mg/kg/day administered from day 1 to day 9; format: functional, organism-based; procedure, shortened: as §4
Rhesus monkey [39] = test: Neurotoxicity in iv dosed monkey assessed as peripheral neuropathy; conditions: in vivo

CC[C@]1(O)C[C@H]2CN(CCc3c([nH]c4ccccc34)[C@@](C(=O)OC)(c3cc4c(cc3OC)N(C=O)[C@H]3[C@@](O)(C(=O)OC)[C@H](OC(C)=O)[C@]5(CC)C=CCN6CC[C@]43[C@@H]65)C2)C1.O=S(=O)(O)O [VINCRISTINE SULFATE]
MST (B16 [1]): 30.5 days
MST (B16 [2]): 32.5 days
MST (B16 [3]): 35 days
ILS at 0.33 mg/kg/day (P388 [4]): 181%
ILS at 0.22 mg/kg/day (P388 [5]): 131%
ILS at 4 mg/kg/day (P388 [6]): 118%
ILS at 2.7 mg/kg/day (P388 [7]): 100%
ILS at 1.8 mg/kg/day (P388 [8]): 81%
ILS at 1.2 mg/kg/day (P388 [9]): 68%
MTD [10]: 0.33 mg/kg/day
MTD at 24 h [11]: 4 mg/kg/day
MST (B16 [12]): 26 days
MST (B16 [13]): 24 days
ILS at 1.67 mg/kg/day (B16 [14]): 75%
ILS at 1 mg/kg/day (B16 [15]): 62%
ILS at 0.6 mg/kg/day (B16 [16]): 52%
ILS at 0.36 mg/kg/day (B16 [17]): 30%
ILS at 0.216 mg/kg/day (B16 [18]): 20%
MST (B16 [19]): 26 days
MST (B16 [20]): 29.5 days
MST (B16 [21]): 24.5 days
MST (B16 [22]): 24 days
MST (B16 [23]): 24.5 days
ILS at 1.67 mg/kg/day (B16 [24]): 30%
TGI [25]: 75%
TGI [26]: 75%
LD50 [27]: 2.1 mg/kg
Activity (P388 [28]): inactive
inhibition in vivo at 0.25 mg/kg/day [29]: 77%
MTD [30]: 0.25 mg/kg/day
Activity (P388 [31]): inactive
ILS at 1 mg/kg/day (B16 [32]): 48%
ILS at 0.6 mg/kg/day (B16 [33]): 22%
ILS at 0.36 mg/kg/day (B16 [34]): 20%
ILS at 0.216 mg/kg/day (B16 [35]): 22%
LD50 [36]: 1 mg/kg
Activity (Gallus gallus): Toxic
Activity (Rhesus monkey [37]): Toxic
Activity (P388 [38]): inactive
Activity (Rhesus monkey [39]): Toxic
